Measurements gathered from unrelated publications.
Each line is one published result; the experiments were not run side by side.
Cell line: MM1.S
Observed: cell growth or viability

Structure (SMILES)	assay	setting	quantity	result
CON(C)C(=O)N1N=C(c2cc(F)ccc2F)S[C@@]1(CCCN)c1ccccc1	ATP luminescence	72 h	IC50	4.9 nM
CCS(=O)(=O)Nc1ccc(Oc2ccc(Cl)cc2)c(-c2cn(C)c(=O)c3ccccc23)c1	resazurin	72 h	IC50	3.5 nM
C=CC(=O)N1CCC[C@@H](n2nc(-c3ccc(Oc4ccccc4)cc3)c3c(N)ncnc32)C1		48 h	GI50	7560 nM
N[C@@H]1CCCN(c2c(/C=C3\SC(=O)NC3=O)cccc2-c2ccccc2)C1	thymidine uptake	72 h	GI50	711 nM
CC(C)C[C@H](NC(=O)[C@H](Cc1ccccc1)NC(=O)c1cnccn1)B(O)O	ATP luminescence		EC50	1.5 nM
O=C(C[C@@H](C(F)F)n1ccc(F)n1)N1CCC(O)(Cn2cnc3c(cnn3-c3ccc(F)cc3)c2=O)CC1	ATP luminescence	5 days	IC50	33 nM
CCOC(=O)C1=C(C)NC(=S)NC1c1cccc(O)c1 (centres unmarked)	ATP luminescence	72 h	IC50	144000 nM
CC(C)C[C@H](NC(=O)[C@H](Cc1ccccc1)NC(=O)c1cnccn1)B(O)O	ATP luminescence	48 h	IC50	15 nM
